Measurements published in ChEMBL document CHEMBL1649178, “Penetration of moxifloxacin into bone evaluated by Monte Carlo simulation” (Antimicrob Agents Chemother, 2009).
≈ marks a conversion by molar mass, not a printed value.

Tests used:
[1] = fAUC/MIC in osteomyelitis patient cortical bone at 400 mg, po administered for every 24 hrs at PKPD breakpoint at 1 mg/liter; format: functional
Summary of the method: (§1)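 PKPD targets were derived by reverse engineering from success rates in clinical osteomyelitis studies, the expected AUCs at the doses used there, and published MIC distributions. Bone targets (total drug) use a ciprofloxacin bone/serum AUC ratio of 0.63. Concentration profiles were simulated for 10,000 patients given 400 mg orally q24h at steady state, without residual error, with serum protein binding assumed at 50%.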

[2] = fAUC/MIC in osteomyelitis patient cortical bone at 400 mg, po administered for every 24 hrs at PKPD breakpoint at 0.25 mg/liter; format: functional; summary of the method: as §1
[3] = tested on: Staphylococcus aureus; test: Antimicrobial activity against Staphylococcus aureus
[4] = fAUC/MIC in osteomyelitis patient cortical bone at 400 mg, po administered for every 24 hrs at PKPD breakpoint at 0.5 mg/liter; format: functional; summary of the method: as §1
[5] = Drug level in osteomyelitis patient cortical bone at 400 mg, po administered for every 24 hrs; format: ADME, organism-based, Bone element; details: human, in vivo
[6] = fAUC/MIC in osteomyelitis patient cancellous bone at 400 mg, po administered for every 24 hrs at PKPD breakpoint at 0.25 mg/liter; format: functional; summary of the method: as §1
[7] = Drug level in osteomyelitis patient cancellous bone at 400 mg, po administered for every 24 hrs; format: ADME, organism-based; details: human, in vivo
[8] = fAUC/MIC in osteomyelitis patient cancellous bone at 400 mg, po administered for every 24 hrs at PKPD breakpoint at 0.375 mg/liter; format: functional; summary of the method: as §1
[9] = fAUC/MIC in osteomyelitis patient cancellous bone at 400 mg, po administered for every 24 hrs at PKPD breakpoint at 1 mg/liter; format: functional; summary of the method: as §1
[10] = fAUC/MIC in osteomyelitis patient serum at 400 mg, po administered for every 24 hrs at PKPD breakpoint at 0.19 mg/liter; format: functional; summary of the method: as §1
[11] = fAUC/MIC in osteomyelitis patient serum at 400 mg, po administered for every 24 hrs at PKPD breakpoint at 1 mg/liter; format: functional; summary of the method: as §1
[12] = fAUC/MIC in osteomyelitis patient serum at 400 mg, po administered for every 24 hrs at PKPD breakpoint at 0.375 mg/liter; format: functional; summary of the method: as §1

COc1c(N2C[C@@H]3CCCN[C@@H]3C2)c(F)cc2c(=O)c(C(=O)O)cn(C3CC3)c12 [MOXIFLOXACIN]
fAUC/MIC [1]: 13 | fAUC/MIC [2]: 55 | MIC90 [3]: 0.125 µg/mL (≈ 0.311 µM) | fAUC/MIC [4]: 33 | Drug uptake [5]: 80% | fAUC/MIC [6]: 55 | Drug uptake [7]: 78% | fAUC/MIC [8]: 33 | fAUC/MIC [9]: 13 | fAUC/MIC [10]: 66 | fAUC/MIC [11]: 15 | fAUC/MIC [12]: 40
